{
  "source": "paper PMC7446891",
  "about": "(Bioorganic & medicinal chemistry, 2020)",
  "data": [
    {"target": "EphA2 (Homo sapiens, UniProt P29317)", "sequence (P29317 24-976)": "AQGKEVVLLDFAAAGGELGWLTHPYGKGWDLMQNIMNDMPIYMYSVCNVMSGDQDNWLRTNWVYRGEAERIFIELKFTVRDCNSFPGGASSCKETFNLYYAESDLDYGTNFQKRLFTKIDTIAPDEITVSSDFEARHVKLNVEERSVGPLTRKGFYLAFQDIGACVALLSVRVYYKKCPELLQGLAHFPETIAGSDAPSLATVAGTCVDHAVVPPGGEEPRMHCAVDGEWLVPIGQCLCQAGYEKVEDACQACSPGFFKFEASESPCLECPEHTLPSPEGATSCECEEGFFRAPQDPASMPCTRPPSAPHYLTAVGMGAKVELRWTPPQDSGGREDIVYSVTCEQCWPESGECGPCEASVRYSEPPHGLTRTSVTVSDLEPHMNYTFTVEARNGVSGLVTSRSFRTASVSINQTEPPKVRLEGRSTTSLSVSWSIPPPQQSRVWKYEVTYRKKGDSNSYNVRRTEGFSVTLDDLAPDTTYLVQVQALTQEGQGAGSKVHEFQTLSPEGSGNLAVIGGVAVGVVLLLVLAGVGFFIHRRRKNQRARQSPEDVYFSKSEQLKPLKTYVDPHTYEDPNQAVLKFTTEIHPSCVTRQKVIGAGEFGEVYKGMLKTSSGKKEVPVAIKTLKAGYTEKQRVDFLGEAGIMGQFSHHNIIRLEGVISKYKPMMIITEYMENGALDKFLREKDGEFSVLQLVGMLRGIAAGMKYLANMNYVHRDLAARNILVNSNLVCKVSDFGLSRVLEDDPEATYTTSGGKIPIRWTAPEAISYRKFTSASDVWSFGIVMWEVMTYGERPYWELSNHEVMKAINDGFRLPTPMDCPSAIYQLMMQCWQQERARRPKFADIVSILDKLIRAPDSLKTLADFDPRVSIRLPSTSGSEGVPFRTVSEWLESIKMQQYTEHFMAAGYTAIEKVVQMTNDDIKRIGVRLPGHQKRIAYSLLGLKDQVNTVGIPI", "assay": "EphA2 activation", "type": "cell-based", "details": "2 μM in 0.1% DMSO, 1hr, U251 EphA2 cells, vs DMSO control", "procedure,_shortened": "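EphA2-overexpressing U251 cells were seeded at 100,000/well, grown 24 h, then given 2 μM test compound in 0.1% DMSO (1 hr per legend; methods text gives 30 min), with 0.1% DMSO vehicle. Cells were lysed 20 min in modified RIPA (pH 7.4, vanadate, NaF, protease inhibitors), immunoprecipitated, then blotted for pEphA/B (1:500) and EphA2 (1:1000), HRP anti-rabbit, chemiluminescence. Bands were quantified by densitometry, 3 experiments, unpaired t-test vs DMSO.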", "values": [
      {"molecule": "COc1cc2nc(N3CCN(C(=O)Oc4ccc(C(C)(C)c5ccc(OC(=O)N6CCN(c7nc(N)c8cc(OC)c(OC)cc8n7)CC6)cc5)cc4)CC3)nc(N)c2cc1OC", "note": "[Compound 3e, propane-2,2-diylbis(4,1-phenylene)bis(4-(4-amino-6,7-dimethoxyquinazolin-2-yl)piperazine-1-carb oxylate)]", "EphA2 phosphorylation (pEphA/B vs total EphA2)": "better activity to induce EphA2 phosphorylation"},
      {"molecule": "COc1cc2nc(N3CCN(C(=O)c4cccc(NC(=O)OCCOCCOCCOC(=O)Nc5cccc(C(=O)N6CCN(c7nc(N)c8cc(OC)c(OC)cc8n7)CC6)c5)c4)CC3)nc(N)c2cc1OC", "note": "[Compound 7bg, (ethane-1,2-diylbis(oxy))bis(ethane-2,1-diyl)bis((3-(4-(4-amino-6,7-dimethoxyquinazolin-2-yl)piperazine-1-carbonyl)phenyl)carbamate)]", "EphA2 phosphorylation (pEphA/B vs total EphA2)": "statistical significance compared to control"},
      {"molecule": "COc1cc2nc(N3CCN(C(=O)OCCOC(=O)N4CCN(c5nc(N)c6cc(OC)c(OC)cc6n5)CC4)CC3)nc(N)c2cc1OC", "note": "[Compound 3d, ethane-1,2-diyl bis(4-(4-amino-6,7-dimethoxyquinazolin-2-yl)piperazine-1-carboxylate)]", "EphA2 phosphorylation (pEphA/B vs total EphA2)": "did not show clear EphA2 activation"}
    ]}
  ]
}
